# Measured values gathered from unrelated publications.
# Protocols differ between the studies behind these lines.
# CDK4 with cyclin D1: Cyclin-dependent kinase 4, with cyclin D1 (CDK4, Homo sapiens, UniProt P11802)
# OSBP: Oxysterol-binding protein 1 (OSBP, Homo sapiens, UniProt P22059)
# SLC22A8: Organic anion transporter 3 (SLC22A8, Homo sapiens, UniProt Q8TCC7)
Compound,target,assay,test system,setting,endpoint,result
CN(C)C(=O)c1cc2cnc(Nc3cc(C(=O)O)cc(-c4ccc5c(=O)cc(N6CCOCC6)oc5c4)c3)nc2n1C1CCCC1,CDK4 with cyclin D1,"enzyme activity, inhibitor, radiometric",,,IC50,7.85 µM
CCOc1ccc(C(=O)CC(SCc2ccc(OC)cc2)C(=O)O)cc1 (centres unmarked),OSBP,"ligand displacement, FP",,,Ki,549 µM
CN(C)C(=O)c1cc2cnc(Nc3cc(C(F)(F)F)c(-c4ccc5c(=O)cc(N6CCOCC6)oc5c4)cn3)nc2n1C1CCCC1,CDK4 with cyclin D1,"enzyme activity, inhibitor, radiometric",,,IC50,> 10 µM
O=C(O)c1ccc2nc(-c3cc(Cl)cc(Cl)c3)oc2c1,SLC22A8,"transporter uptake, inhibitor",HEK293,pH 7.4,Ki,2.36 µM
CN(C)C(=O)c1cc2cnc(Nc3cccc(-c4cccc5c(=O)cc(N6CCOCC6)oc45)c3)nc2n1C1CCCC1,CDK4 with cyclin D1,"enzyme activity, inhibitor, radiometric",,,IC50,0.336 µM
CCOc1ccc(C(=O)CC(SCc2ccc(Cl)cc2)C(=O)OC)cc1 (centres unmarked),OSBP,"ligand displacement, FP",,,Ki,> 1000 µM
CSC[C@H]1O[C@@H](n2cnc3c(N)ncnc32)[C@H](O)[C@@H]1O,"tapT (Escherichia coli, UniProt Q47319)","binding, ITC",,,Kd,150 µM
CCOc1ccc(C(=O)CC(SCc2ccc(Br)cc2)C(=O)O)cc1 (centres unmarked),OSBP,"ligand displacement, FP",,,Ki,459 µM
C=CC(=O)N1C[C@H](Nc2ncnc3[nH]ccc23)CC[C@@H]1C,SLC22A8,"transporter uptake, inhibitor",HEK293,pH 7.4,Ki,41 µM
CN(C)C(=O)c1cc2cnc(Nc3cc(C(=O)O)cc(-c4cccc5c(=O)cc(N6CCOCC6)oc45)c3)nc2n1C1CCCC1,CDK4 with cyclin D1,"enzyme activity, inhibitor, radiometric",,,IC50,> 10 µM
CCOc1ccc(C(=O)CC(SCc2ccccc2)C(=O)O)cc1 (centres unmarked),OSBP,"ligand displacement, FP",,,Ki,> 1000 µM
Nc1nc2c(ncn2[C@@H]2O[C@H](COP(=O)(O)OP(=O)(O)OP(=O)(O)O)[C@@H](O)[C@H]2O)c(=O)[nH]1,"GTPase KRas (KRAS, Homo sapiens, UniProt P01116, Q61H)",binding,,,Kd,0.118 µM
C[S+](CC[C@H](N)C(=O)O)C[C@H]1O[C@@H](n2cnc3c(N)ncnc32)[C@H](O)[C@@H]1O (some centres unmarked),"tapT (Escherichia coli, UniProt Q47319, D137A)","binding, ITC",,,Kd,590 µM
CN(C)C(=O)c1cc2cnc(Nc3ccc(C(=O)NCCCCCCOc4cccc5c4C(=O)N(C4CCC(=O)NC4=O)C5=O)cc3)nc2n1C1CCCC1 (centres unmarked),"Cyclin-dependent kinase 4 (CDK4, Homo sapiens, UniProt P11802)","binding, competition with immobilised ligand",,,Kd,< 0.2 µM
